# Reference: ChEMBL document CHEMBL1141264, “Cucurbitane-type triterpenoids from the fruits of Momordica charantia and their cancer chemopreventive effects” (J Nat Prod, 2007)
# Legend:
# [1] = species on record: Mus musculus; assay: Inhibition of DMBA-induced carcinogenesis in mouse assessed as number of papillomas per mouse after 20 weeks; assay type: functional
# In short: (§1)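 Mouse skin two-stage model, DMBA initiation and TPA promotion. Promotion with TPA 1.7 nmol; treated groups received 85 nmol test compound with each TPA application. Read-outs were % of mice bearing papillomas and mean papillomas per mouse, scored at 10 and 20 weeks. Papilloma numbers compared by Student's t-test.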
# [2] = system: Raji; assay: Inhibition of TPA-induced Epstein-Barr virus early antigen in Raji cells at 100 mol ratio/TPA relative to control; values are per cent of control; conditions: human gammaherpesvirus 4
# [3] = species on record: Mus musculus; assay: Inhibition of DMBA-induced carcinogenesis in mouse assessed as reduction in papilloma bearing mouse after 10 weeks; assay type: functional; parameters: scale not given: the % may be the effect or the level left; in short: as §1
# [4] = species on record: Mus musculus; assay: Inhibition of DMBA-induced carcinogenesis in mouse assessed as reduction in papilloma bearing mouse after 20 weeks; assay type: functional; parameters: scale not given: the % may be the effect or the level left; in short: as §1
# [5] = Scavenging activity against NO generation in NOR1-induced cell culture; assay type: functional
# In short: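 Cultured-cell screen for scavenging of NO released by the NO donor NOR 1. Activity expressed as inhibitory ratio (IR) against NOR 1 action, with glycyrrhizin and carboxy-PTIO as reference compounds.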
# [6] = system: Raji; assay: Inhibition of TPA-induced Epstein-Barr virus early antigen in Raji cells at 500 mol ratio/TPA relative to control; values are per cent of control; conditions: human gammaherpesvirus 4
# [7] = species on record: Mus musculus; assay: Inhibition of DMBA-induced carcinogenesis in mouse assessed as number of papillomas per mouse after 10 weeks; assay type: functional; in short: as §1
# [8] = system: Raji; assay: Inhibition of TPA-induced Epstein-Barr virus early antigen in Raji cells at 1000 mol ratio/TPA relative to control; values are per cent of control; conditions: human gammaherpesvirus 4
# [9] = Cytotoxicity against human Raji cells assessed as cell viability at 1000 mol ratio/TPA relative to control; assay type: cell-based; conditions: read-out: Activity
# In short: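 Raji cells stimulated with TPA at 32 pmol (20 ng), taken as 100% positive control. Test compound added at mol ratio to TPA of 1000, 500, 100 or 10 (1000:1 = 32 nmol). EBV-EA induction expressed as % of positive control; Raji cell viability recorded as % at the 1000 ratio. IC50 as mol ratio to TPA inhibiting 50% of control.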
# [10] = system: Raji; assay: Inhibition of TPA-induced Epstein-Barr virus early antigen in Raji cells at 10 mol ratio/TPA relative to control; values are per cent of control; conditions: human gammaherpesvirus 4
Structure (SMILES),Activity [1],"level, % of control [2] [%]",Activity [3] [%],Activity [4] [%],inhibitory ratio (IR) against NOR 1 action [5],"level, % of control [6] [%]",Activity [7],"level, % of control [8] [%]",viability at 1000 mol ratio/TPA [9] [%],"level, % of control [10] [%]"
C=C(C)/C=C/C[C@@H](C)[C@H]1CC[C@@]2(C)[C@@H]3C=C[C@@]45O[C@@H](OC)[C@]3(CC[C@]12C)[C@@H]4CC[C@H](O)C5(C)C,4,60.2,33,80,2,18.5,1.7,0,70,82.7
CO[C@H]1C=C2[C@@H](CC[C@H](O)C2(C)C)[C@]2(C=O)CC[C@]3(C)[C@@H]([C@H](C)C/C=C/C(C)(C)OC)CC[C@@]3(C)[C@H]12,–,77.5,–,–,1.5,33.7,–,0,70,97.3
COC1O[C@]23C=C[C@@H]4[C@@]1(CC[C@]1(C)[C@@H]([C@H](C)C/C=C/C(C)(C)O)CC[C@@]41C)[C@@H]2CC[C@H](O)C3(C)C (some centres undefined),–,72.5,–,–,1.9,27.6,–,0,70,94.5
C=C(C)/C=C/C[C@@H](C)[C@H]1CC[C@@]2(C)[C@@H]3[C@@H](OC)C=C4[C@@H](CC[C@H](O)C4(C)C)[C@]3(C=O)CC[C@]12C,–,75.4,–,–,1.6,22.5,–,0,70,95.3
CC1(C)N([O])C(c2ccc(C(=O)O)cc2)=[N+]([O-])C1(C)C,–,–,–,–,8,–,–,–,–,–
CC1=C(/C=C/C(C)=C/C=C/C(C)=C/C=C/C=C(C)/C=C/C=C(C)/C=C/C2=C(C)CCCC2(C)C)C(C)(C)CCC1,–,82.1,–,–,–,34.2,–,8.6,–,100
C=C(C)/C=C/C[C@@H](C)[C@H]1CC[C@@]2(C)[C@@H]3C=C[C@@]45OC[C@]3(CC[C@]12C)[C@@H]4CC[C@H](O[C@@H]1O[C@H](CO)[C@@H](O)[C@H](O)[C@H]1O)C5(C)C [CHARANTOSIDE III],–,82.1,–,–,–,36,–,12.9,70,100
CO[C@@H]1O[C@]23C=C[C@@H]4[C@@]1(CC[C@]1(C)[C@@H]([C@H](C)C[C@H](C=C(C)C)OC)CC[C@@]41C)[C@@H]2CC[C@H](O[C@@H]1O[C@H](CO)[C@@H](O)[C@@H](O)[C@H]1O)C3(C)C [CHARANTOSIDE II],–,82.1,–,–,–,35,–,12.3,70,100
C=C(C)/C=C/C[C@@H](C)[C@H]1CC[C@@]2(C)[C@@H]3C=C[C@@]45OC[C@]3(CC[C@]12C)[C@@H]4CC[C@H](O[C@@H]1O[C@H](CO)[C@@H](O)[C@@H](O)[C@H]1O)C5(C)C [CHARANTOSIDE IV],–,81.1,–,–,–,35,–,12.1,70,100
C=C(C)/C=C/C[C@@H](C)[C@H]1CC[C@@]2(C)[C@@H]3C=C[C@@]45O[C@@H](OC)[C@]3(CC[C@]12C)[C@@H]4CC[C@H](O[C@@H]1O[C@H](CO)[C@@H](O)[C@H](O)[C@H]1O)C5(C)C [CHARANTOSIDE I],–,81.1,–,–,–,35.4,–,12.6,70,100
CO[C@H]1C=C2[C@@H](CC[C@H](O[C@@H]3O[C@H](CO)[C@@H](O)[C@H](O)[C@H]3O)C2(C)C)[C@]2(C=O)CC[C@]3(C)[C@@H]([C@H](C)C/C=C/C(C)(C)OC)CC[C@@]3(C)[C@H]12 [CHARANTOSIDE VIII],–,82.5,–,–,–,38.5,–,15.3,70,100
C=C(C)/C=C/C[C@@H](C)[C@H]1CC[C@@]2(C)[C@@H]3C=C[C@@]45OC(=O)[C@]3(CC[C@]12C)[C@@H]4CC[C@H](O[C@@H]1O[C@H](CO)[C@@H](O)[C@H](O)[C@H]1O)C5(C)C [CHARANTOSIDE VII],–,75.1,–,–,–,28.1,–,9.9,70,100
CO[C@H](C=C(C)C)C[C@@H](C)[C@H]1CC[C@@]2(C)[C@@H]3C=C[C@@]45OC[C@]3(CC[C@]12C)[C@@H]4CC[C@H](O[C@@H]1O[C@H](CO)[C@@H](O)[C@@H](O)[C@H]1O)C5(C)C [CHARANTOSIDE VI],–,82,–,–,–,35.9,–,12.7,70,100
CO[C@@H](C=C(C)C)C[C@@H](C)[C@H]1CC[C@@]2(C)[C@@H]3C=C[C@@]45OC[C@]3(CC[C@]12C)[C@@H]4CC[C@H](O[C@@H]1O[C@H](CO)[C@@H](O)[C@H](O)[C@H]1O)C5(C)C [CHARANTOSIDE V],–,77,–,–,–,30.6,–,10.5,70,100
COc1cc(/C=C/C(=O)CC(=O)/C=C/c2ccc(O)c(OC)c2)ccc1O [CURCUMIN],–,81.8,–,–,–,22.8,–,0,70,100
CC1(C)[C@@H](O[C@H]2O[C@H](C(=O)O)[C@@H](O)[C@H](O)[C@H]2O[C@@H]2O[C@H](C(=O)O)[C@@H](O)[C@H](O)[C@H]2O)CC[C@]2(C)[C@H]3C(=O)C=C4[C@@H]5C[C@@](C)(C(=O)O)CC[C@]5(C)CC[C@@]4(C)[C@]3(C)CC[C@@H]12 [GLYCYRRHIZIN],–,83.3,–,–,2.2,63.3,–,27.4,> 80,100
COC1O[C@]23C=C[C@@H]4[C@@]1(CC[C@]1(C)[C@@H]([C@H](C)C/C=C/C(C)(C)OC)CC[C@@]41C)[C@@H]2CC[C@H](O[C@@H]1O[C@H](CO)[C@@H](O)[C@H](O)[C@H]1O)C3(C)C (some centres undefined) [GOYAGLYCOSIDE C],–,80,–,–,–,33.7,–,13.5,70,100
COC1O[C@]23C=C[C@@H]4[C@@]1(CC[C@]1(C)[C@@H]([C@H](C)C/C=C/C(C)(C)OC)CC[C@@]41C)[C@@H]2CC[C@H](O[C@@H]1O[C@H](CO)[C@@H](O)[C@@H](O)[C@H]1O)C3(C)C (some centres undefined) [GOYAGLYCOSIDE D],–,80.3,–,–,–,34.2,–,11.2,70,100
CO[C@H](C=C(C)C)C[C@@H](C)[C@H]1CC[C@@]2(C)[C@@H]3[C@@H](OC)C=C4[C@@H](CC[C@H](O[C@@H]5O[C@H](CO)[C@@H](O)[C@H](O)[C@H]5O)C4(C)C)[C@]3(C)CC[C@]12C [KARAVILOSIDE I],–,83.7,–,–,–,39.2,–,16.1,70,100
COC(C)(C)/C=C/C[C@@H](C)[C@H]1CC[C@@]2(C)[C@@H]3C=C[C@@]45OC[C@]3(CC[C@]12C)[C@@H]4CC[C@H](O[C@@H]1O[C@H](CO)[C@@H](O)[C@H](O)[C@H]1O)C5(C)C [MOMORDICOSIDE F1],–,78.1,–,–,–,31.5,–,11.3,70,100
C[C@H](C/C=C/C(C)(C)O)[C@H]1CC[C@@]2(C)[C@@H]3C=C[C@@]45OC[C@]3(CC[C@]12C)[C@@H]4CC[C@H](O[C@@H]1O[C@H](CO)[C@@H](O)[C@@H](O)[C@H]1O)C5(C)C [MOMORDICOSIDE F2],–,76.9,–,–,–,29.7,–,9.1,70,100
